Measurements as given in ChEMBL document CHEMBL1789904, “Imaging of Plasmodium liver stages to drive next-generation antimalarial drug discovery” (Science, 2011).
pIC50: −log10 of the molar value.

Tested on: Plasmodium yoelii
Assay: NOVARTIS: Antimalarial liver stage activity measured as reduction in Plasmodium yoelii schizont area in HepG2-A16-CD81 cells by immuno-fluorescence, and median schizont size at 10uM compound concentration
Type: functional, organism-based
Details: for pIC50: Plasmodium yoelii, HepG2-A16-CD81
Outline: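 Host and parasite nuclei stained with Hoechst 33342, parasites with αPyHSP70 antibody; 25 images per well by high-content imaging; median parasite (schizont) area measured by automated image analysis, ~50 schizonts per experiment, two or more independent experiments.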

SMILES	Schizont size	pIC50
CN1CCN(c2ccc(Nc3c4ccccc4nc4ccccc34)cc2)CC1	45.82 um	6.26
CCOC(=O)c1cnc2ccc(C(C)C)cc2c1O	31.42 um	6.45
CCN(CC)CCCNc1nc2cc(OC)c(OC)cc2c2nc(-c3ccccc3)nn12	52.61 um	6.49
O=C(Nc1ccc(C(F)(F)F)cc1)c1ccc(NCCCN2CCCCCC2)c([N+](=O)[O-])c1	74.21 um	6.35
COc1cccc(C(=O)NC(c2ccccc2OC)c2cc(Cl)c3cccnc3c2O)c1 (centres undefined)	20.25 um	6.26
COc1ccc2nc(C)cc(Nc3ccc(Cl)c(Cl)c3)c2c1	39.25 um	6.36
O=C(c1cccs1)N1CCN(c2ccc([N+](=O)[O-])c(NC3CC3)c2)CC1	83.6 um	6.16
COc1ccc2nc(-c3ccccc3)cc(NCCN(C)C)c2c1	69.1 um	6.24
CCCN(CCC)[P+](CCC)(c1ccc([P+](CCC)(N(CCC)CCC)N(CCC)CCC)cc1)N(CCC)CCC	28.29 um	6.55
c1ccc2c(NCCc3c[nH]cn3)c3ccccc3nc2c1	110.22 um	6.15
COc1cc(C(=O)N2N=C(c3c(-c4ccccc4)c4cc(Br)ccc4[nH]c3=O)CC2c2cccc([N+](=O)[O-])c2)cc(OC)c1OC (centres undefined)	29.43 um	6.36
CCCN(CCC)CCCNc1ccc(C(=O)Nc2ccc(C)c(F)c2)cc1[N+](=O)[O-]	83.5 um	6.19
Oc1c(C(Nc2ccccn2)c2cccc(Cl)c2Cl)ccc2cccnc12 (centres undefined)	23.8 um	6.40
CCOc1ccc(Nc2cc(=O)oc3ccccc23)cc1	43.94 um	6.30
COc1ccc(Nc2cc(C)nc(NCc3ccccc3)n2)cc1	57.82 um	6.20
O=c1c2c([nH]c3ccccc13)CCCCCC2	42.48 um	6.14
CCC(C)Nc1nc(NC(C)CC)nc(N2CCCCCC2)n1 (centres undefined)	20.35 um	6.52
COc1cccc(NC(=O)c2ccc(NCCCN3CC(C)CC(C)C3)c([N+](=O)[O-])c2)c1 (centres undefined)	87.57 um	6.36
Cc1ccc(Nc2nc3c(N)nnc(N)c3nc2Nc2ccc(C)cc2)cc1	50.31 um	6.31

SMILES	Schizont size	pIC50
Nc1ccc(-c2nc3cc(Oc4ccc(Oc5ccc6[nH]c(-c7ccc(N)cc7)nc6c5)cc4)ccc3[nH]2)cc1	116.48 um	6.50
CCCCC(=O)NC(c1cccc([N+](=O)[O-])c1)c1ccc2cccnc2c1O (centres undefined)	23.69 um	6.35
c1ccc(OCCOc2ccc(Nc3c4ccccc4nc4ccccc34)cc2)cc1	41.33 um	6.25
Cl.Fc1ccccc1Nc1nc(NCc2ccccc2)c2ccccc2n1	37.58 um	6.16
CCCC(=O)N1CCN(c2nc(Cc3ccccc3)c3c(c2C#N)CC(C)(C)OC3)CC1	22.44 um	6.46
CCCCCCCC[n+]1c(C)n(C)c2cc(Cl)c(Cl)cc21.[I-]	40.39 um	6.38
CCN(CC)c1ccc(NC(=O)c2cccs2)cc1	54.07 um	6.40
CCCc1nc2ccc(NC(=O)c3ccco3)cc2c(=O)n1Cc1ccc(-c2ccccc2)cc1	25.78 um	6.51
Cc1ccccc1N=Nc1ccc(NC(=O)c2ccco2)c(C)c1	51.87 um	6.52
CCCN[P+](CC(C)C)(NCCC)NCCC	27.24 um	6.55
CCOC(=O)C1=C(C)NC2=C(C(=O)C(C(=O)OCC)C(c3ccccc3OC)C2)C1c1ccc([N+](=O)[O-])cc1 (centres undefined)	76.3 um	6.47
COC(=O)c1c(-c2c(Cl)cccc2Cl)noc1NC(=O)NN1CCCCC1	75.67 um	6.19
COc1ccc(C(NC(=O)c2cccnc2)c2cc(Cl)c3cccnc3c2O)cc1 (centres undefined)	21.08 um	6.27
CCN(CC)CCCN(Cc1cc2ccc(C)cc2[nH]c1=O)C(=S)Nc1cccc(Cl)c1	58.76 um	6.35
COc1ccc(Nc2nc(NCc3ccccc3)c3ccccc3n2)cc1	29.96 um	6.52
CC(=O)N(C1=C(N2CCOCC2)C(=O)c2ccccc2C1=O)c1ccc(I)cc1	50.1 um	6.22
CCC(Sc1nnc(-c2ccc(C)cc2)c(-c2ccc(C)cc2)n1)C(=O)NCCOC (centres undefined)	42.59 um	6.52
O=[N+]([O-])c1cccc(C(Nc2nccs2)c2ccc3cccnc3c2O)c1 (centres undefined)	43.42 um	6.45
Cl.Clc1cccc(Nc2nc(NCc3ccco3)c3ccccc3n2)c1	36.64 um	6.42

SMILES	Schizont size	pIC50
CN(C)c1cc[n+](CC(=O)Nc2ccc(Cl)cc2)cc1.[Cl-]	69.62 um	6.23
Cc1ccnc(NC(c2ccc3ccccc3c2)c2ccc3cccnc3c2O)c1 (centres undefined)	26.72 um	6.25
CCOC(=O)C1=C(C)NC2=C(C(=O)C(C(=O)OCC)C(c3ccccc3OC)C2)C1c1cc(OC)c(OC)c(OC)c1 (centres undefined)	103.54 um	6.29
CCOc1ccc(Nc2nc(NCc3ccccc3)c3ccccc3n2)cc1.Cl	23.69 um	6.32
O=C(Nc1ccc(Oc2cccc(Oc3ccc(NC(=O)c4ccc(Br)o4)cc3)c2)cc1)c1ccc(Br)o1	18.79 um	6.36
CCCCc1c(C)nc2c(OC)cccc2c1O	42.59 um	6.25
CCOC(=O)c1cnc2ccc(OC)cc2c1Cl	31 um	6.39
CCCCCc1c(C)c(C#N)c2nc3ccccc3n2c1NCCN(CC)CC	74 um	6.15
OC1=C2C(=Nc3ccccc3SC2c2ccc(Br)cc2)c2ccccc21 (centres undefined)	34.03 um	6.49
COc1ccc(C2Sc3ccccc3N=C3C2=C(O)c2ccccc23)cc1 (centres undefined)	39.14 um	6.15
Cc1cc(C(=O)Nc2cnn(Cc3ccc(Cl)cc3Cl)c2)no1	57.82 um	6.47
O=c1c2c([nH]c3ccccc13)CCCC2	39.45 um	6.30
CCOC(=O)CN(N=O)C1=C(N2CC2)C(=O)c2ccccc2C1=O	35.8 um	6.32
Oc1cccc2ccc[n+](CC(O)Cn3c4ccccc4c4ccccc43)c12.[Cl-] (centres undefined)	49.37 um	6.51
N#Cc1ccc(NC(=O)NC2CC3CCCC(C2)N3CCc2ccccc2)cc1 (centres undefined)	62 um	6.30
O=C(c1cnsn1)N1CCCC(COc2cccc(CN3CCC(Cc4ccccc4)CC3)c2)C1 (centres undefined)	69.41 um	6.22
CCN1CCN(c2c(C(=O)c3ccccc3)cnc3cc(OC)c(OC)cc23)CC1	89.76 um	6.44
CCCCNC(=O)C(CC)Sc1nnc(-c2ccc(C)cc2)c(-c2ccc(C)cc2)n1 (centres undefined)	31 um	6.54
CCCCN(CCCC)S(=O)(=O)c1ccc(NC(=O)c2ccco2)cc1	35.28 um	6.42
